Legend:
Type in all cases: functional
BT-549 = test: Cytotoxicity against human BT549 cells
How it was run: (§1)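 Tested in a 60-cell-line human tumor panel screen; the read-out is growth inhibition, reported as GI50 for each cell line.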

HT-29 = test: Cytotoxicity against human HT-29 cells; how it was run: as §1
SF-268 = test: Cytotoxicity against human SF268 cells; how it was run: as §1
[1] = Cytotoxicity against human NCI-ADR-RES cells; how it was run: as §1
A498 = test: Cytotoxicity against human A498 cells; how it was run: as §1
HCC 2998 = test: Cytotoxicity against human HCC2998 cells; how it was run: as §1
MOLT-4 = test: Cytotoxicity against human MOLT4 cells; how it was run: as §1
[2] = Cytotoxicity against human UACC62 cells
How it was run: (§2)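 Cell line run as part of the 60-cell-line screening panel; growth inhibition was reported as a GI50 for each line.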

ACHN = test: Cytotoxicity against human ACHN cells; how it was run: as §1
[3] = Cytotoxicity against human OVCAR3 cells; how it was run: as §1
PC-3 = test: Cytotoxicity against human PC3 cells; how it was run: as §1
[4] = Cytotoxicity against human UO31 cells; how it was run: as §2
LOX IMVI = test: Cytotoxicity against human LOXIMVI cells; how it was run: as §1
MCF7 = test: Cytotoxicity against human MCF7 cells; how it was run: as §1
786-0 = test: Cytotoxicity against human 786-0 cells; how it was run: as §1
[5] = Cytotoxicity against human OVCAR4 cells; how it was run: as §1
HCT-116 = test: Cytotoxicity against human HCT116 cells; how it was run: as §1
NCI-H226 = test: Cytotoxicity against human NCI-H226 cells; how it was run: as §1
SNB-75 = test: Cytotoxicity against human SNB75 cells; how it was run: as §2
HL-60(TB) = test: Cytotoxicity against human HL-60(TB) cells
How it was run: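 Tested within the NCI 60-cell-line screen, with GI50 as the read-out. Values are the average of two independent experiments. The lowest concentration tested was 10 nM.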

A549 = test: Cytotoxicity against human A549 cells; how it was run: as §1
SN12C = test: Cytotoxicity against human SN12C cells; how it was run: as §1
[6] = read-out: pLC50 (the source's name) (converted)

COc1cc(/C=C/c2cc(O)c3c(c2)C[C@@H]2C(C)(C)[C@H](O)CC[C@@]2(C)O3)cc2[nH]cc(CC=C(C)C)c12
GI50 (BT-549): 0.479 µM
CC50 (BT-549; [6]): 67.6 µM
TGI (BT-549; read-out: pTGI (converted)): 41.7 µM
GI50 (HT-29): 0.832 µM
CC50 (HT-29; [6]): 21.4 µM
TGI (HT-29; read-out: pTGI (converted)): 5.37 µM
GI50 (SF-268): 0.851 µM
CC50 (SF-268; [6]): 69.2 µM
TGI (SF-268; read-out: pTGI (converted)): 38.9 µM
GI50 [1]: 7.59 µM
CC50 [1, 6]: 85.1 µM
TGI ([1]; read-out: pTGI (converted)): 46.8 µM
GI50 (A498): 0.0661 µM
CC50 (A498; [6]): 44.7 µM
TGI (A498; read-out: pTGI (converted)): 2.69 µM
GI50 (HCC 2998): 6.03 µM
CC50 (HCC 2998; [6]): 67.6 µM
TGI (HCC 2998; read-out: pTGI (converted)): 37.2 µM
GI50 (MOLT-4): 0.105 µM
CC50 (MOLT-4; [6]): > 100 µM
TGI (MOLT-4; read-out: pTGI (converted)): 2.57 µM
GI50 ([2]; UACC-62): 0.1 µM
CC50 ([2]; UACC-62, read-out: pLC50 (the source's name) (converted)): 33.9 µM
TGI ([2]; UACC-62, read-out: pTGI (converted)): 0.955 µM
GI50 (ACHN): 3.63 µM
LC50 (concentration killing 50% of cells) (ACHN): 61.7 µM
TGI (ACHN; read-out: pTGI (converted)): 38 µM
GI50 ([3]; OVCAR-3): 8.71 µM
CC50 ([3]; OVCAR-3, read-out: pLC50 (the source's name) (converted)): 63.1 µM
TGI ([3]; OVCAR-3, read-out: pTGI (converted)): 36.3 µM
GI50 (PC-3): 1.32 µM
LC50 (PC-3): > 100 µM
TGI (PC-3; read-out: pTGI (converted)): 43.7 µM
GI50 ([4]; UO-31): 0.129 µM
LC50 ([4]; UO-31): 69.2 µM
TGI ([4]; UO-31, read-out: pTGI (converted)): 21.4 µM
GI50 (LOX IMVI): 0.282 µM
CC50 (LOX IMVI; [6]): 30.9 µM
TGI (LOX IMVI; read-out: pTGI (converted)): 6.61 µM
GI50 (MCF7): 0.537 µM
LC50 (MCF7): 55 µM
TGI (MCF7; read-out: pTGI (converted)): 12.3 µM
GI50 (786-0): 0.01 µM
LC50 (concentration killing 50% of cells) (786-0): 21.4 µM
TGI (786-0; read-out: pTGI (converted)): 2.45 µM
GI50 ([5]; OVCAR-4): 10.7 µM
CC50 ([5]; OVCAR-4, read-out: pLC50 (the source's name) (converted)): 77.6 µM
TGI ([5]; OVCAR-4, read-out: pTGI (converted)): 47.9 µM
GI50 (HCT-116): 0.339 µM
CC50 (HCT-116; [6]): 64.6 µM
TGI (HCT-116; read-out: pTGI (converted)): 36.3 µM
GI50 (NCI-H226): 8.32 µM
CC50 (NCI-H226; [6]): 72.4 µM
TGI (NCI-H226; read-out: pTGI (converted)): 33.1 µM
GI50 (SNB-75): 0.01 µM
CC50 (SNB-75; [6]): 64.6 µM
TGI (SNB-75; read-out: pTGI (converted)): 10.5 µM
GI50 (HL-60(TB)): 0.0646 µM
CC50 (HL-60(TB); [6]): 79.4 µM
TGI (HL-60(TB); read-out: pTGI (converted)): 18.2 µM
GI50 (A549): 2.4 µM
CC50 (A549; [6]): 67.6 µM
TGI (A549; read-out: pTGI (converted)): 38.9 µM
GI50 (SN12C): 8.51 µM
LC50 (SN12C): 75.9 µM

— ChEMBL document CHEMBL3232844, “Synthesis and structure activity relationships of schweinfurthin indoles” (2014)
